Laboratory results reported in PubChem BioAssay.
Active and inactive are the calls of the source.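 The calls were made as follows, unless noted: active = GFP response above 150% of the DMSO level; inconclusive = fewer than 70 events counted for a yeast strain; inactive = the rest.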

Columns and labels:
[1] = RPL19A-GFP modulators, yeast TOR pathway, confirmation, cell-based, S. cerevisiae, flow cytometry, cherry picks, mother/daughter gates (AID 2270;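 active = GFP response below 50% of the DMSO control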); conditions: S. cerevisiae RPL19A-GFP strain, 3 h, at 10 µM, stronger effect = lower value, 100 = same GFP as DMSO wells
[2] = LAP4-GFP expression modulators in yeast, confirmation, cell-based, cherry picks, flow cytometry, mother/daughter gates (AID 2271;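 active = GFP response above 150% of the DMSO control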;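 also: ratio of sample to DMSO plate mean so 100% equals DMSO level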); conditions: S. cerevisiae LAP4-GFP strain, 3 h, at 10 µM, stronger effect = higher value, 100 means same as DMSO control
Procedure, shortened: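 Test system: GFP-fusion yeast strain / Amount: 0.2 OD600 cells / Buffer or medium: SC medium / Dosing: 10 µM single dose / Incubation: compound exposure 3 h at 30 °C, end-over-end rotation / Detection: HT flow cytometry, GFP fluorescence channel / Evaluation: median GFP fluorescence as percent of plate-mean DMSO wells / Control set: DMSO-only negative wells, rapamycin 400 ng/mL positive wells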

[3] = modulators of MEP2-GFP levels in yeast, confirmation, S. cerevisiae, flow cytometry GFP, cherry picks (AID 2272;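 active = GFP response above 150% of the DMSO control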;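 also: ratio of well signal to plate DMSO mean so 100% equals DMSO level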); conditions: S. cerevisiae MEP2-GFP strain, 3 h, at 10 µM, stronger effect = higher value
[4] = AGP1-GFP expression modulators, hit retest, confirmation, cell-based, flow cytometry, S. cerevisiae, cherry picks (AID 2273);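 also: median GFP channel fluorescence over the whole cell population gate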; conditions: S. cerevisiae AGP1-GFP strain, 3 h, at 10 µM
[5] = modulators of CIT2-GFP expression in yeast, confirmation, S. cerevisiae, GFP fusion, cherry picks, mother/daughter gates (AID 2274); conditions: S. cerevisiae CIT2-GFP strain, flow cytometry, 3 h, at 10 µM, stronger effect = higher value
[6] = measured here: daughter cell gate
[7] = measured here: mother cell gate
[8] = measured here: daughter cell gate response
[9] = measured here: mother cell gate response

Row | SMILES | GFP response vs DMSO [1] | GFP response vs DMSO [1, 6] [%] | GFP response vs DMSO [1, 7] [%] | GFP response relative to DMSO [2] | GFP response relative to DMSO [2, 8] [%] | GFP response relative to DMSO [2, 9] [%] | GFP response vs DMSO [3] | GFP response, % of DMSO [4] | GFP response, % of DMSO [5] | GFP response, % of DMSO [5, 6] [%] | GFP response, % of DMSO [5, 7] [%]
1 | O=C(/C=C/c1ccnc2ccccc12)c1cccs1 | 101% (inactive) | 98.8 | 99.5 | 172% (active) | 156 | 171 | 126% (inactive) | 112% (inactive) | 90.7% (inactive) | 94.6 | 84
2 | CC(=O)Nc1c(-c2ccc(F)cc2)nc2ccccn12 | 97.6% (inactive) | 99 | 95.8 | 106% (inactive) | 110 | 108 | 116% (inactive) | 106% (inactive) | 110% (inactive) | 114 | 108
3 | Cc1onc(-c2c(Cl)cccc2Cl)c1NC(=O)NNc1c(Cl)cncc1Cl | 99.8% (inactive) | 99.4 | 99.2 | 103% (inactive) | 102 | 100 | 100% (inactive) | 97.2% (inactive) | 99.7% (inactive) | 101 | 97.3
4 | CCC(=O)Oc1oc(-c2ccccc2)nc1C=Nc1ccccc1OC | 102% (inactive) | 102 | 102 | 105% (inactive) | 94.4 | 108 | 95.2% (inactive) | 95.5% (inactive) | 90.3% (inactive) | 86.9 | 92.6
5 | CC(=O)N(C1=C(Cl)C(=O)c2ccccc2C1=O)C1CCCCC1 | 22.6% (active) | 92.8 | 23.1 | 72.2% (inactive) | 113 | 73.7 | 97.8% (inactive) | 34.1% (inactive) | 69.1% (inactive) | 93.2 | 54.7
6 | CCOC(=O)CSC1=NC(=O)/C(=C/c2ccc(OC)cc2)S1 | 100% (inactive) | 92.5 | 98.2 | 154% (active) | 139 | 159 | 103% (inactive) | 102% (inactive) | 79.7% (inactive) | 79.4 | 71.8
7 | O=C(OCc1cccc([N+](=O)[O-])c1)c1cnccn1 | 98.5% (inactive) | 99.5 | 97.1 | 102% (inactive) | 97.5 | 105 | 103% (inactive) | 97% (inactive) | 98.6% (inactive) | 101 | 96
8 | C/C(=N\NC(=O)c1nonc1N)c1cccs1 | 98.2% (inactive) | 98.8 | 98.1 | 102% (inactive) | 99.3 | 100 | 99.5% (inactive) | 94.5% (inactive) | 99.3% (inactive) | 98.3 | 98
9 | Cc1ccc2[nH]cc(/C=C/c3cc[n+](C)cc3)c2c1 | 106% (inactive) | 106 | 105 | 153% (active) | 156 | 154 | 170% (inactive) | 116% (inactive) | 147% (inactive) | 156 | 140
10 | O=C(NCc1cccnc1)c1cnc2n(c1=O)CCS2 | 101% (inactive) | 101 | 101 | 101% (inactive) | 104 | 100 | 99.3% (inactive) | 102% (inactive) | 98.6% (inactive) | 101 | 99.3
11 | Cc1nn(C)c(C(=O)Sc2cccc(Cl)c2)c1[N+](=O)[O-] | 99.6% (inactive) | 97.6 | 99.4 | 126% (inactive) | 114 | 130 | 121% (inactive) | 102% (inactive) | 104% (inactive) | 103 | 101
12 | O=C(O)c1ccccc1SC1CC(=O)N(c2ccc3c(c2)OCO3)C1=O (stereo not drawn) | 97.6% (inactive) | 102 | 93.8 | 106% (inactive) | 102 | 108 | 103% (inactive) | 102% (inactive) | 95.8% (inactive) | 99.3 | 94.9
13 | CCOc1cc(C(=S)N2CCCCC2)ccc1OS(=O)(=O)c1ccc(Cl)cc1 | 96.5% (inactive) | 96.1 | 96.5 | 102% (inactive) | 101 | 105 | 103% (inactive) | 105% (inactive) | 100% (inactive) | 99.3 | 98.2
14 | O=C(N/N=C/c1ccccc1Cl)c1ccc(F)cc1 | 98.2% (inactive) | 98.1 | 97.2 | 111% (inactive) | 104 | 112 | 96.8% (inactive) | 102% (inactive) | 105% (inactive) | 103 | 103
15 | COc1ccccc1N=Nc1ccc(O)c2ncccc12 | 104% (inactive) | 101 | 101 | 235% (active) | 203 | 223 | 132% (inactive) | 115% (inactive) | 158% (active) | 126 | 161
16 | Cc1ccc(-n2nnnc2C(Cl)(Cl)c2nnnn2-c2ccc(C)cc2)cc1 | 99.7% (inactive) | 98.8 | 98.6 | 136% (inactive) | 120 | 139 | 112% (inactive) | 100% (inactive) | 105% (inactive) | 106 | 100
17 | Cc1ccc(/C=C/C(=O)N2CC(C)CC(C)C2)o1 (stereo not drawn) | 103% (inactive) | 105 | 101 | 111% (inactive) | 107 | 113 | 116% (inactive) | 105% (inactive) | 106% (inactive) | 103 | 105

Row | SMILES | GFP response vs DMSO [1] | GFP response vs DMSO [1, 6] [%] | GFP response vs DMSO [1, 7] [%] | GFP response relative to DMSO [2] | GFP response relative to DMSO [2, 8] [%] | GFP response relative to DMSO [2, 9] [%] | GFP response vs DMSO [3] | GFP response, % of DMSO [4] | GFP response, % of DMSO [5] | GFP response, % of DMSO [5, 6] [%] | GFP response, % of DMSO [5, 7] [%]
18 | Brc1cc(Br)c2nc(-c3cccs3)ccc2c1 | 97.4% (inactive) | 99.1 | 96.7 | 99.5% (inactive) | 99.1 | 98.4 | 101% (inactive) | 98.2% (inactive) | 100% (inactive) | 97.4 | 99.3
19 | O=C(/C=C/c1c(F)cccc1Cl)c1ccc(O)cc1 | 94.3% (inactive) | 94 | 94.6 | 144% (inactive) | 137 | 152 | 105% (inactive) | 105% (inactive) | 94.7% (inactive) | 93.7 | 93.7
20 | O=C(O)c1ccc2c3c(ncnc13)-c1ccccc1C2=O | 113% (inactive) | 95.3 | 107 | 135% (inactive) | 130 | 134 | 135% (inactive) | 105% (inactive) | 123% (inactive) | 105 | 117
21 | O=[N+]([O-])/C=C/c1c(OCc2ccccc2)ccc2ccccc12 | 102% (inactive) | 104 | 101 | 112% (inactive) | 106 | 118 | 98.8% (inactive) | 102% (inactive) | 99.7% (inactive) | 103 | 94.7
22 | N#Cc1ccc(Sc2ccccn2)c([N+](=O)[O-])c1 | 102% (inactive) | 101 | 102 | 102% (inactive) | 105 | 103 | 102% (inactive) | 97.8% (inactive) | 104% (inactive) | 99.7 | 105
23 | Cc1ccc(C(=O)NNC(=S)NC(=O)c2ccco2)cc1 | 112% (inactive) | 113 | 109 | 120% (inactive) | 117 | 121 | 115% (inactive) | 103% (inactive) | 108% (inactive) | 114 | 102
24 | COc1ccc([N+](=O)[O-])c(S(=O)(=O)c2ccc(Cl)cc2)n1 | 84.5% (inactive) | 54.7 | 74.7 | 333% (active) | 173 | 309 | 136% (inactive) | 131% (inactive) | 93.4% (inactive) | 100 | 78.8
25 | CC1=NNC(=O)/C1=C\c1cn(-c2ccccc2)nc1-c1ccc(Cl)cc1 | 97.6% (inactive) | 98.3 | 98.5 | 107% (inactive) | 101 | 114 | 101% (inactive) | 105% (inactive) | 97.2% (inactive) | 96.8 | 95.7
26 | Cc1ccc2nc(/C(C#N)=C/c3ccc(O)c(O)c3)[nH]c2c1 | 103% (inactive) | 102 | 105 | 123% (inactive) | 110 | 133 | 230% (active) | 102% (inactive) | 128% (inactive) | 114 | 140
27 | O=C(CSCc1cccc(Br)c1)N=Nc1c(O)[nH]c2ccccc12 | 76.9% (inactive) | 67.8 | 73 | 126% (inactive) | 102 | 126 | 124% (inactive) | 137% (inactive) | 130% (inactive) | 110 | 129
28 | CCCn1c(=O)c(C(=O)Nc2ccccc2)c(O)c2ccccc21 | 96.7% (inactive) | 96.4 | 95.6 | 100% (inactive) | 97.5 | 98.4 | 99.3% (inactive) | 96.6% (inactive) | 98.6% (inactive) | 95.8 | 97.1
29 | Cc1ccc(NC(=O)c2nc(S(=O)(=O)Cc3ccccc3C)ncc2Cl)cc1C | 91.6% (inactive) | 89.6 | 91.6 | 107% (inactive) | 107 | 107 | 103% (inactive) | 107% (inactive) | 94.4% (inactive) | 92.3 | 94.9
30 | CS(=O)(=O)N1N=C(c2ccco2)CC1c1ccccc1 (stereo not drawn) | 100% (inactive) | 101 | 99.9 | 102% (inactive) | 102 | 100 | 99% (inactive) | 105% (inactive) | 106% (inactive) | 105 | 103
31 | CCc1noc(C)c1C(=O)Nc1nc2ccc(OC)cc2s1 | 91.8% (inactive) | 92.7 | 92.5 | 108% (inactive) | 108 | 111 | 99.3% (inactive) | 95.5% (inactive) | 90.3% (inactive) | 92.3 | 90.4
32 | CNC(=O)/C(C#N)=C/c1c(N2CC(C)OC(C)C2)nc2ccccn2c1=O (stereo not drawn) | 97.6% (inactive) | 88.7 | 90.1 | 94.4% (inactive) | 92.6 | 92 | 101% (inactive) | 110% (inactive) | 98.8% (inactive) | 95.6 | 85.8
33 | CCOC(=O)C(CC)Sc1ncnc2c1nnn2-c1ccc(F)cc1 (stereo not drawn) | 94.8% (inactive) | 95.1 | 95.8 | 101% (inactive) | 101 | 99.3 | 96.2% (inactive) | 94.8% (inactive) | 96.9% (inactive) | 97.2 | 97.3
